Test [1] can be described thus: Anticoagulant activity in rabbit plasma assessed as increase in activated partial thromboplastin time. Type of test: functional, Oryctolagus cuniculus.
Test [2] in a line: Anticoagulant activity in healthy human plasma assessed as increase in prothrombin time. Format: functional. The essentials:
(§1)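 Concentration doubling clotting time (EC2x), human or rabbit plasma. Plasma from centrifugation at 2000 g, 10 min. Inhibitor stock in DMSO, serially diluted; clotting time measured in control plasma and plasma with five to seven inhibitor concentrations. PT run on temperature-controlled automated coagulation analyser with Thromborel-S reagent. Duplicate determinations at each concentration.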

Test [3] is described as follows: Anticoagulant activity in rabbit plasma assessed as increase in prothrombin time. Format: functional, Oryctolagus cuniculus. The essentials: as §1
Test [4] can be described thus: Anticoagulant activity in healthy human plasma assessed as increase in activated partial thromboplastin time. Type of test: functional.
The target of a further test is Coagulation factor X (Homo sapiens, UniProt P00742). In words: Inhibition of human coagulation factor 10a assessed as reduction in p-nitroaniline cleavage from pefachrome substrate preincubated for 10 mins followed by substrate addition measured after 20 mins.
The species named for the next test is Rattus norvegicus. In words: Antithrombotic activity in rat venous thrombus model assessed as inhibition of thrombus formation relative to control. Type of test: functional. The essentials: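 Rat venous stasis model: after 2 h the abdomen was reopened and the vena cava dissected longitudinally. Thrombus removed, held at 37 °C for 24 h, then dry weight measured.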

Chain of Coagulation factor X (P00742 41-179 limits assumed): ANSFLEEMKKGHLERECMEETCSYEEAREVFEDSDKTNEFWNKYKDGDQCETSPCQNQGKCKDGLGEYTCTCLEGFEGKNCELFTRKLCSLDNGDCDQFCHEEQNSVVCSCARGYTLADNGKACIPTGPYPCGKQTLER
Chain of Coagulation factor X (P00742 235-488 limits assumed): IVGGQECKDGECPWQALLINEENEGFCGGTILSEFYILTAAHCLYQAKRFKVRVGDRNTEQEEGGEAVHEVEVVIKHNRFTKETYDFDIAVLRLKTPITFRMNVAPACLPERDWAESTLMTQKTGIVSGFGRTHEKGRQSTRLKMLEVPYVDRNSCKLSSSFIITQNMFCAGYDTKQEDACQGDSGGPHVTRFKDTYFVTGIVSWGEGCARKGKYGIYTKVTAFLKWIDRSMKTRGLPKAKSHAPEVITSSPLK

For `COc1ccc(-n2nc(-c3nncn3CCN(C)C)c3c2C(=O)N(c2ccc(N4CCCCC4=O)cc2)CC3)cc1`, the 2aPTT in test [1] amounted to 8 µM; in test [4], 7 µM. Also, the 2PT in test [2] was 3.9 µM; in test [3] it was 4.4 µM.

As to `COc1ccc(-n2nc(-c3ncnn3C)c3c2CCN(c2ccc(N4CCCCC4=O)cc2)C3=O)cc1`, the figures for the 2aPTT in test [1] and in test [4] were 15.1 µM and 10 µM, respectively. Besides, the figures for the 2PT in test [2] and in test [3] were 3.3 µM and 4.1 µM, respectively.

With `COc1ccc(-n2nc(-c3n[nH]c(=O)n3-c3ccccc3)c3c2C(=O)N(c2ccc(N4CCCCC4=O)cc2)CC3)cc1`, the values for the 2aPTT in test [1] and in test [4] were 22.1 µM and 20.3 µM, respectively. The 2PT in test [2] came to 12.9 µM; in test [3], 13.3 µM.

On to `O=C1CCCCN1c1ccc(N2CCc3c(-c4nc[nH]n4)nn(-c4ccc(OC(F)F)cc4)c3C2=O)cc1`, for which the 2aPTT in test [1] came to 7.8 µM; in test [4] it was 6.6 µM. Besides, the results for the 2PT in test [2] and in test [3] were 3.6 µM and 4 µM, respectively.

`CCN(CC)Cc1cccn1-c1nn(-c2ccc(OC)cc2)c2c1CCN(c1ccc(N3CCCCC3=O)cc1)C2=O`: the 2aPTT in test [1] is 3.9 µM; in test [4], 3.7 µM. Further, the results for the 2PT in test [2] and in test [3] were 1.6 µM and 2.1 µM, respectively.

As for `COc1ccc(-n2nc(-c3n[nH]c(=O)n3-c3ccc(OC)cc3)c3c2C(=O)N(c2ccc(N4CCCCC4=O)cc2)CC3)cc1`, the 2aPTT in test [1] worked out at 19.2 µM; in test [4], 21.3 µM. The 2PT in test [2] was 14.8 µM; in test [3], 9.2 µM.

With `O=C1CCCCN1c1ccc(N2CCc3c(-c4nc[nH]n4)nn(-c4ccc(Br)cc4)c3C2=O)cc1`, the 2aPTT turned out to be 10.2 µM in test [1] and 11.3 µM in test [4]. For the same compound, the 2PT in test [2] is 6.4 µM; in test [3], 7.9 µM.

As to `COc1ccc(-n2nc(-n3cccc3CN3CCOCC3)c3c2C(=O)N(c2ccc(N4CCCCC4=O)cc2)CC3)cc1`, the values for the 2aPTT in test [1] and in test [4] were 3.9 µM and 2.4 µM, respectively. Moreover, the 2PT in test [2] was 1.1 µM; in test [3], 1.7 µM. In addition, on Coagulation factor X, the IC50 (usually the midpoint of a concentration-inhibition curve) was determined as 2400 nM. For the same compound, the “inhibition (INH)” value in the test listed under Rattus norvegicus is listed as 57%.

Consider `COc1ccc(-n2nc(-c3nncn3CCCN3CCOCC3)c3c2C(=O)N(c2ccc(N4CCCCC4=O)cc2)CC3)cc1`, for which the figures for the 2aPTT in test [1] and in test [4] were 15 µM and 10.5 µM, respectively. Besides, the 2PT in test [2] amounted to 5.5 µM; in test [3], 7.5 µM.

For `COc1ccc(-n2nc(-n3cccc3CN(C)C)c3c2C(=O)N(c2ccc(N4CCCCC4=O)cc2)CC3)cc1`, the 2aPTT is 3.2 µM in test [1] and 3.5 µM in test [4]. Moreover, the figures for the 2PT in test [2] and in test [3] were 1.5 µM and 1.9 µM, respectively.

`COc1ccc(-n2nc(C(N)=O)c3c2C(=O)N(c2ccc(N4CCCCC4=O)cc2)CC3)cc1` [APIXABAN]: the 2aPTT in test [1] is 1.4 µM; in test [4], 0.9 µM. Besides, the 2PT in test [2] is 0.8 µM; in test [3], 0.6 µM. Moreover, the “inhibition (INH)” value in the test filed under Rattus norvegicus was 96%.

As to `COc1ccc(-n2nc(-c3ncn(C)n3)c3c2CCN(c2ccc(N4CCCCC4=O)cc2)C3=O)cc1`, the 2aPTT came to 3 µM in test [1] and 1.9 µM in test [4]. The 2PT is 0.8 µM in test [2] and 0.9 µM in test [3]. In addition, on Coagulation factor X, the IC50 was 2400 nM. Besides, the “inhibition (INH)” value in the test filed under Rattus norvegicus is given as 65%.

As for `O=C1CCCCN1c1ccc(N2CCc3c(-c4nc[nH]n4)nn(-c4ccc(Cl)cc4)c3C2=O)cc1`, the 2aPTT turned out to be 9.9 µM in test [1] and 8.4 µM in test [4]. The 2PT in test [2] is 4.3 µM; in test [3], 4.2 µM.

In the case of `COCc1nc(-c2nn(-c3ccc(OC)cc3)c3c2CCN(c2ccc(N4CCCCC4=O)cc2)C3=O)n[nH]1`, the 2aPTT in test [1] was found to be 6 µM; in test [4], 4.1 µM. For the same compound, the 2PT is 2.4 µM in test [2] and 3 µM in test [3].

Turning to `O=C1CCCCN1c1ccc(N2CCc3c(-c4nc[nH]n4)nn(-c4ccc(F)cc4)c3C2=O)cc1`, the 2aPTT amounted to 5.1 µM in test [1] and 4.5 µM in test [4]. Besides, the 2PT in test [2] is 1.8 µM; in test [3], 2.8 µM.

With `CCN(CC)CCCn1cnnc1-c1nn(-c2ccc(OC)cc2)c2c1CCN(c1ccc(N3CCCCC3=O)cc1)C2=O`, the 2aPTT in test [1] stood at 11.1 µM; in test [4] it was 10 µM. Also, the 2PT came out at 5 µM in test [2] and 6.1 µM in test [3].

Take `COc1ccc(-n2nc(-c3n[nH]c(C4CC4)n3)c3c2C(=O)N(c2ccc(N4CCCCC4=O)cc2)CC3)cc1`: the 2aPTT was 6 µM in test [1] and 5.1 µM in test [4]. Also, the 2PT came to 3.5 µM in test [2] and 4.9 µM in test [3].

Consider `COc1ccc(-n2nc(-c3nncn3CCCN(C)C)c3c2C(=O)N(c2ccc(N4CCCCC4=O)cc2)CC3)cc1`, for which the 2aPTT in test [1] came to 10.1 µM; in test [4], 9 µM. Moreover, the 2PT in test [2] is 4.5 µM; in test [3], 5.7 µM.

On to `COc1ccc(-n2nc(-c3nc[nH]n3)c3c2C(=O)N(c2ccc(N4CCCCC4=O)cc2)CC3)cc1`, for which the 2aPTT was found to be 1.2 µM in test [1] and 0.8 µM in test [4]. Moreover, the 2PT in test [2] was determined as 0.5 µM; in test [3] it was 0.7 µM. Further, the half-maximal inhibitory concentration (IC50) on Coagulation factor X stood at 150 nM. In addition, the “inhibition (INH)” value in the test listed under Rattus norvegicus came out at 99%.

Turning to `COc1ccc(-n2nc(C(N)=O)c3c2C(=O)N(c2ccc(C4=NCCCN4)cc2)CC3)cc1`, the 2aPTT worked out at 2 µM in test [1] and 1.1 µM in test [4]. In addition, the 2PT in test [2] worked out at 0.9 µM; in test [3], 1.1 µM. Moreover, the IC50 on Coagulation factor X is 350 nM. Moreover, in the test filed under Rattus norvegicus, the “inhibition (INH)” value is 82%.

In the case of `O=C1CCCCN1c1ccc(N2CCc3c(-c4nc[nH]n4)nn(-c4ccc(OC(F)(F)F)cc4)c3C2=O)cc1`, the 2aPTT in test [1] turned out to be 12 µM; in test [4] it was 10.5 µM. Moreover, the 2PT was 5.5 µM in test [2] and 6.4 µM in test [3].

Turning to `COc1ccc(-n2nc(-c3n[nH]c(C)n3)c3c2C(=O)N(c2ccc(N4CCCCC4=O)cc2)CC3)cc1`, the values for the 2aPTT in test [1] and in test [4] were 3.2 µM and 3.7 µM, respectively. Moreover, the 2PT in test [2] worked out at 1.6 µM; in test [3], 1.9 µM.

As to `COc1ccc(-n2nc(-c3n[nH]c(C4CCCO4)n3)c3c2C(=O)N(c2ccc(N4CCCCC4=O)cc2)CC3)cc1` (configuration not stated), the 2aPTT in test [1] was 7.9 µM; in test [4] it was 6.3 µM. Besides, the 2PT was determined as 3.9 µM in test [2] and 5 µM in test [3].

For the compound `COc1ccc(-n2nc(C(N)=O)c3c2C(=O)N(c2ccc(C4=NCCN4)cc2)CC3)cc1`, the 2aPTT was found to be 1 µM in test [1] and 0.9 µM in test [4]. Besides, the figures for the 2PT in test [2] and in test [3] were 0.9 µM and 0.7 µM, respectively. Besides, the half-inhibitory concentration (IC50) on Coagulation factor X was 1990 nM. Moreover, in the test listed under Rattus norvegicus, the “inhibition (INH)” value is 66%.

Regarding `COc1ccc(-n2nc(-c3n[nH]c(C(C)(C)C)n3)c3c2C(=O)N(c2ccc(N4CCCCC4=O)cc2)CC3)cc1`, the 2aPTT came to 4.1 µM in test [1] and 2.3 µM in test [4]. For the same compound, the 2PT in test [2] was 1 µM; in test [3] it was 1.4 µM. On Coagulation factor X, the IC50 worked out at 850 nM. Besides, the “inhibition (INH)” value in the test listed under Rattus norvegicus was 70%.

Take `COc1ccc(-n2nc(-c3n[nH]c(=O)n3-c3ccccc3C(F)(F)F)c3c2C(=O)N(c2ccc(N4CCCCC4=O)cc2)CC3)cc1`: the values for the 2aPTT in test [1] and in test [4] were 32.1 µM and 30.1 µM, respectively. The 2PT is 16.8 µM in test [2] and 17.9 µM in test [3].

Source of the values: ChEMBL document CHEMBL3861997 (Bioorg Med Chem, 2016).
